Activity data for 13 compounds are collected here from ChEMBL document CHEMBL1240380, “Acinetobacter baumannii increases tolerance to antibiotics in response to monovalent cations” (Antimicrob Agents Chemother, 2010).

Assay [1] concerns Acinetobacter baumannii. In words: Antibacterial activity against Acinetobacter baumannii ATCC 17978 isolated from human CSF. The assay is classed as functional, organism-based.
Assay [2] deals with Acinetobacter baumannii. In words: Antibacterial activity against Acinetobacter baumannii isolate 510 isolated from human sputum. The assay is classed as functional, organism-based.
Assay [3] concerns Acinetobacter baumannii. In words: Antibacterial activity against Acinetobacter baumannii isolate 2824 isolated from human urine. It counts as functional, organism-based.
Assay [4] concerns Acinetobacter baumannii. In words: Antibacterial activity against Acinetobacter baumannii isolate 2898 isolated from human ankle. The assay is classed as functional, organism-based.
Assay [5] has as its system Acinetobacter baumannii. In words: Antibacterial activity against Acinetobacter baumannii isolate 4860 isolated from human urine. It counts as functional, organism-based.
In assay [6] the test system is Acinetobacter baumannii. In words: Antibacterial activity against Acinetobacter baumannii isolate 5191 isolated from human urine. The assay is classed as functional, organism-based.
Assay [7] deals with Acinetobacter baumannii. In words: Antibacterial activity against Acinetobacter baumannii ATCC 17978 assessed as bacterial growth at 4.5 mg/L in presence of 150 mM NaCl. The assay is classed as functional. Summed up: (§1)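 Overnight cultures were diluted 1:100 in NaCl-free MHB and grown to OD600 0.4. They were then diluted to 10^5 CFU/ml in MHB with or without 150 mM NaCl, plus or minus antibiotic. Growth was run in triplicate for 12 h at 37°C with shaking at 180 rpm, and OD600 was read every 2 h.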

Assay [8] relates to Acinetobacter baumannii. In words: Antibacterial activity against Acinetobacter baumannii using MHB medium assessed as bacterial growth at 4.5 mg/L in presence of 150 mM of KCl. It counts as functional, organism-based. The gist of the method: (§2)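 Growth-curve challenge with 150 mM KCl in place of NaCl. Overnight cultures were diluted 1:100 in NaCl-free MHB and grown to OD600 0.4. They were then diluted to 10^5 CFU/ml in MHB with or without 150 mM KCl, plus antibiotic. Cultures ran in triplicate for 12 h at 37°C with shaking at 180 rpm, and OD600 was read every 2 h.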

The test system of assay [9] is Acinetobacter baumannii. In words: Antibacterial activity against Acinetobacter baumannii using MHB medium assessed as bacterial growth at 4.5 mg/L after 12 hrs in presence of 30 mg/L efflux pump inhibitor PAbetaN. The assay is classed as functional, organism-based.
The test system of assay [10] is Acinetobacter baumannii. In words: Antibacterial activity against Acinetobacter baumannii using MHB medium with 150 mM assessed as bacterial growth at 4.5 mg/L after 12 hrs in presence of 30 mg/L efflux pump inhibitor PAbetaN. It counts as functional, organism-based.
The test system of assay [11] is Acinetobacter baumannii. In words: Antibacterial activity against Acinetobacter baumannii ATCC 17978 assessed as bacterial growth at 0.0625 mg/L in presence of 150 mM NaCl. The assay is classed as functional. The gist of the method:
as §1

Assay [12] relates to Acinetobacter baumannii. In words: Antibacterial activity against Acinetobacter baumannii ATCC 17978 assessed as bacterial growth at 1.125 mg/L in presence of 150 mM NaCl. The assay is classed as functional. Summed up: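 Strain grown overnight, diluted 1:100 in MHB without NaCl and grown to OD600 0.4. Then diluted to 10^5 CFU/ml in MHB supplemented with 150 mM NaCl, with or without gentamicin 1.125 mg/liter. Incubated 12 h at 37°C with shaking at 180 rpm, in triplicate. Growth followed by OD600 every 2 h.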

The test system of assay [13] is Acinetobacter baumannii. In words: Antibacterial activity against Acinetobacter baumannii ATCC 17978 assessed as bacterial growth at 0.09 mg/L in presence of 150 mM NaCl. It counts as functional, organism-based. The gist of the method: as §1
The subject of assay [14] is Acinetobacter baumannii. In words: Antibacterial activity against Acinetobacter baumannii using MHB medium assessed as bacterial growth at 0.09 mg/L in presence of 150 mM of KCl. It counts as functional, organism-based. The gist of the method:
as §2

Calls of active or inactive are those of the source. The calls are words filed in the database; no cut-off is given here.

With `C[C@H]1[C@H](NC(=O)/C(=N\OC(C)(C)C(=O)O)c2csc(N)n2)C(=O)N1S(=O)(=O)O`, the result in the assay on Acinetobacter baumannii [1], in the assay on Acinetobacter baumannii [2], in the assay on Acinetobacter baumannii [3], in the assay on Acinetobacter baumannii [4], in the assay with Acinetobacter baumannii [5] and in the assay on Acinetobacter baumannii [6] was inactive.
As for `CN(C)[C@@H]1C(O)=C(C(N)=O)C(=O)[C@@]2(O)C(O)=C3C(=O)c4c(O)cccc4[C@@](C)(O)[C@H]3C[C@@H]12`, the outcome in the assay with Acinetobacter baumannii [3], in the assay with Acinetobacter baumannii [5] and in the assay on Acinetobacter baumannii [6] was inactive.
As for `NCC[C@H](O)C(=O)N[C@@H]1C[C@H](N)[C@@H](O[C@H]2O[C@H](CN)[C@@H](O)[C@H](O)[C@H]2O)[C@H](O)[C@H]1O[C@H]1O[C@H](CO)[C@@H](O)[C@H](N)[C@H]1O`, the result in the assay on Acinetobacter baumannii [7], in the assay on Acinetobacter baumannii [8], with Acinetobacter baumannii [10], with Acinetobacter baumannii [2], in the assay on Acinetobacter baumannii [3] and in the assay with Acinetobacter baumannii [4] was inactive. Further, the outcome in the assay with Acinetobacter baumannii [5] and with Acinetobacter baumannii [6] was inactive. The result with Acinetobacter baumannii [9] and with Acinetobacter baumannii [1] was Active.
For `CO/N=C(\C(=O)N[C@@H]1C(=O)N2C(C(=O)O)=C(COC(C)=O)CS[C@H]12)c1csc(N)n1`, the result with Acinetobacter baumannii [2], in the assay with Acinetobacter baumannii [3], in the assay with Acinetobacter baumannii [4], in the assay on Acinetobacter baumannii [5] and with Acinetobacter baumannii [6] was inactive.
With `C[C@@H](O)[C@H]1C(=O)N2C(C(=O)O)=C(SCCNC=N)C[C@H]12`, the outcome in the assay on Acinetobacter baumannii [11] was inactive. Also, the outcome in the assay with Acinetobacter baumannii [1], in the assay with Acinetobacter baumannii [2], with Acinetobacter baumannii [3], with Acinetobacter baumannii [4], in the assay with Acinetobacter baumannii [5] and in the assay with Acinetobacter baumannii [6] was Active.
Turning to GENTAMICIN, the result with Acinetobacter baumannii [12], with Acinetobacter baumannii [2], with Acinetobacter baumannii [3], with Acinetobacter baumannii [4], in the assay on Acinetobacter baumannii [5] and with Acinetobacter baumannii [6] was inactive. The outcome in the assay on Acinetobacter baumannii [1] was Active.
Regarding `C[C@H]1COc2c(N3CCN(C)CC3)c(F)cc3c(=O)c(C(=O)O)cn1c23`, the outcome with Acinetobacter baumannii [13], in the assay with Acinetobacter baumannii [14], in the assay on Acinetobacter baumannii [3], in the assay on Acinetobacter baumannii [5] and with Acinetobacter baumannii [6] was inactive.
`CO/N=C(\C(=O)N[C@@H]1C(=O)N2C(C(=O)O)=C(CSc3nc(=O)c(O)nn3C)CS[C@H]12)c1csc(N)n1`: the result with Acinetobacter baumannii [2], in the assay with Acinetobacter baumannii [3], in the assay on Acinetobacter baumannii [4], in the assay on Acinetobacter baumannii [5] and with Acinetobacter baumannii [6] was inactive.
With `CO/N=C(\C(=O)N[C@@H]1C(=O)N2C(C(=O)[O-])=C(C[N+]3(C)CCCC3)CS[C@H]12)c1csc(N)n1`, the result in the assay on Acinetobacter baumannii [1] was Active. In addition, the result in the assay with Acinetobacter baumannii [2], in the assay on Acinetobacter baumannii [3], in the assay on Acinetobacter baumannii [4], with Acinetobacter baumannii [5] and with Acinetobacter baumannii [6] was inactive.
Consider `CC(C)(O/N=C(\C(=O)N[C@@H]1C(=O)N2C(C(=O)[O-])=C(C[n+]3ccccc3)CS[C@H]12)c1csc(N)n1)C(=O)O`, for which the result in the assay with Acinetobacter baumannii [2], with Acinetobacter baumannii [3], in the assay on Acinetobacter baumannii [4], in the assay on Acinetobacter baumannii [5] and with Acinetobacter baumannii [6] was inactive.
For the compound `O=C(O)c1cn(C2CC2)c2cc(N3CCNCC3)c(F)cc2c1=O`, the result in the assay on Acinetobacter baumannii [2], in the assay on Acinetobacter baumannii [3], in the assay with Acinetobacter baumannii [4], in the assay on Acinetobacter baumannii [5] and in the assay with Acinetobacter baumannii [6] was inactive.
Consider `NC[C@H]1O[C@H](O[C@H]2[C@H](O)[C@@H](O[C@H]3O[C@H](CO)[C@@H](O)[C@H](N)[C@H]3O)[C@H](N)C[C@@H]2N)[C@H](N)C[C@@H]1O`, for which, in the assay on Acinetobacter baumannii [1], the result was Active. For the same compound, the result in the assay with Acinetobacter baumannii [2], in the assay with Acinetobacter baumannii [3], with Acinetobacter baumannii [4], in the assay with Acinetobacter baumannii [5] and in the assay with Acinetobacter baumannii [6] was inactive.
On to `C[C@@H](O)[C@H]1C(=O)N2C(C(=O)O)=C(S[C@@H]3CN[C@H](C(=O)N(C)C)C3)[C@H](C)[C@H]12`, for which the outcome in the assay on Acinetobacter baumannii [1], in the assay with Acinetobacter baumannii [2], in the assay on Acinetobacter baumannii [3] and in the assay with Acinetobacter baumannii [4] was Active.
